Measurements pooled from the literature.
Protocols differ between the studies behind these lines.
Target: Mitogen-activated protein kinase kinase kinase 4 (MAP3K4, Homo sapiens, UniProt Q9Y6R4)

The remaining binding of `CCCCC(=O)Nc1ccc(-c2ccc3ncn(CCC)c(=O)c3c2)cn1` is reported as 76% (binding, competition with immobilised ligand; 0.5 µM).
For `CC#CC(=O)N1CCC[C@H]1c1nc(-c2ccc(C(=O)Nc3ccccn3)cc2)c2c(N)nccn12`, the inhibition was 19% (enzyme activity, inhibitor; 1 µM).
With `C[C@H]1CC[C@H](n2c3cnccc3c3cnc(Nc4ccc5c(n4)CCN(C(=O)CO)C5)nc32)CC1` the remaining binding was 100% (binding, competition with immobilised ligand; 1 µM).
The remaining binding of `N#Cc1ccc(NC(=O)Nc2ccccc2)cc1` is reported as 77% (cell-free assay, competition with immobilised ligand; 25 µM).
`Cc1ccc(NC(=O)c2ccnc(C(F)(F)F)c2)cc1-c1cc(OCCO)nc(N2CCOCC2)c1` gave a remaining binding of 90% (binding, competition with immobilised ligand; 1 µM).
`C1=C/COCc2cc(ccc2OCCN2CCCC2)Nc2nccc(n2)-c2cccc(c2)COC/1` has a remaining binding of 100% (binding; 0.1 µM).
For `CO[C@@H]1[C@H](N(C)C(=O)c2ccccc2)C[C@H]2O[C@]1(C)n1c3ccccc3c3c4c(c5c6ccccc6n2c5c31)C(=O)NC4`, the inhibition was 4% (enzyme activity, inhibitor; 1 µM).
`C#Cc1cnc(Nc2ccnc(CO)c2)nc1Nc1ccccc1S(C)(=O)=NC#N` (centres unmarked) has a remaining signal of 86% (cell-free assay; 1 µM).
